Here are results for 17 compounds from ChEMBL document CHEMBL3272092, “Synthesis and antihypertensive activity of 5-thio-2-pyridinecarboxylic acid derivatives” (J Med Chem, 1978).

Data set [1] concerns Rattus norvegicus. The data set is described as follows: Antihypertensive activity in spontaneous hypertensive rat model assessed as decrease in blood pressure at 100 mg/kg, po administered for 2 to 4 days measured on day 2 to day 4. It counts as functional. In short, it runs like this: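 SHR, 4–6 per drug, were dosed daily by gavage for 2 or 4 consecutive days in 3% cornstarch, 5% PEG-400 and 1 drop Tween 80 per mL. After 1 h acclimation, systolic pressure was read by tail-cuff (inflated to 250 mmHg, then lowered; pulse reemergence), at least three readings, at 1, 2, 3 and 24 h post-dose. The peak fall is scored: +, <20 mm up to >80 mm.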

In data set [2] the test system is Canis familiaris. Nature of the data set: Toxicity in unanesthetized renal hypertensive Mongrel dog model assessed as change in heart rate at 60 mg/kg, po qd measured on day 3. Format: organism-based, Canis lupus familiaris. Further details: dose 60 mg/kg, route oral. The conditions noted are these: in vivo. An outline of the steps:
(§1)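 Conscious renal hypertensive dogs. Blood pressure recorded through a hypodermic needle and tubing to a pressure transducer; heart rate counted by hand. Solid drug given orally once daily in gelatin capsule. Pressures read at 1.5, 3, 6 and 24 h after each dose; maximum changes in pressure and heart rate over each daily session reported.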

For data set [3], the system named is Canis familiaris. The data set is described as follows: Toxicity in unanesthetized renal hypertensive Mongrel dog model assessed as change in heart rate at 60 mg/kg, po qd measured on day 2. It counts as organism-based, Canis lupus familiaris. Set-up: dose 60 mg/kg, route oral. The conditions noted are these: in vivo. In short, it runs like this: as §1
The subject of data set [4] is Squirrel monkey. The data set is described as follows: Antihypertensive activity in normotensive squirrel monkey model assessed as decrease in systolic blood pressure at 100 mg/kg, po qd measured on day 2 by sphygmomanometry. Format: functional, Saimiri sciureus, Artery. In short, it runs like this: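 Restrained squirrel monkeys of either sex with tails warmed by infrared lamp. Systolic pressure was measured indirectly with a tail-base occlusion cuff and pulse transducer. Doses were given daily by gavage as a suspension in 3% cornstarch, 5% PEG-400 and 1 drop Tween 80 per 10 mL. Readings were taken 1.5, 3, 5 and 24 h post-dose. Values are the peak change after each dose, analysed by paired t test.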

Data set [5] relates to Canis familiaris. Nature of the data set: Toxicity in unanesthetized renal hypertensive Mongrel dog model assessed as emesis at 60 mg/kg, po qd measured on day 1 to 4. Set-up: dose 60 mg/kg, route oral. The conditions noted are these: in vivo. It counts as organism-based, Canis lupus familiaris.
Data set [6] has as its system Canis familiaris. Nature of the data set: Antihypertensive activity in unanesthetized renal hypertensive Mongrel dog model assessed as change in mean blood pressure at 60 mg/kg, po qd measured on day 3. It counts as functional, Canis lupus familiaris. In short, it runs like this:
as §1

For data set [7], the system named is Squirrel monkey. Nature of the data set: Toxicity in normotensive squirrel monkey model assessed as emesis at 30 mg/kg, po qd measured on day 1. Format: organism-based, Saimiri sciureus. Set-up: dose 30 mg/kg, route oral. The conditions noted are these: in vivo.
The subject of data set [8] is Canis familiaris. The data set is described as follows: Toxicity in unanesthetized renal hypertensive Mongrel dog model assessed as change in heart rate at 60 mg/kg, po qd measured on day 1. It counts as organism-based, Canis lupus familiaris. Further details: dose 60 mg/kg, route oral. The conditions noted are these: in vivo. In short, it runs like this:
as §1

In data set [9] the test system is Squirrel monkey. Nature of the data set: Toxicity in normotensive squirrel monkey model assessed as change in heart rate at 30 mg/kg, po qd measured on day 1. The conditions noted are these: in vivo. Set-up: dose 30 mg/kg, route oral. It counts as organism-based, Saimiri sciureus. An outline of the steps:
(§2)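 Squirrel monkeys of either sex restrained in primate chairs, tails warmed by infrared lamp. Systolic pressure taken indirectly by tail-base occlusion cuff with pulse transducer; heart rate counted by hand from the pressure trace. Daily gavage of a suspension in 3% cornstarch, 5% PEG-400 and 1 drop Tween 80 per 10 mL. Read at 1.5, 3, 5 and 24 h; peak change per dose; paired t test.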

The subject of data set [10] is Squirrel monkey. The data set is described as follows: Toxicity in normotensive squirrel monkey model assessed as emesis at 100 mg/kg, po qd measured on day 2. Further details: dose 100 mg/kg, route oral. It counts as organism-based, Saimiri sciureus. The conditions noted are these: in vivo.
Data set [11] concerns Squirrel monkey. The data set is described as follows: Toxicity in normotensive squirrel monkey model assessed as change in heart rate at 100 mg/kg, po qd measured on day 2. Set-up: dose 100 mg/kg, route oral. Format: organism-based, Saimiri sciureus. The conditions noted are these: in vivo. An outline of the steps: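 Heart rate in restrained, tail-warmed squirrel monkeys was counted manually from the tail-cuff pressure record. Daily gavage used a suspension in 3% cornstarch, 5% PEG-400 and 1 drop Tween 80 per 10 mL. Monitoring was at 1.5, 3, 5 and 24 h after each dose, and the peak change per administration is reported. Paired t test.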

Data set [12] relates to Canis familiaris. Nature of the data set: Antihypertensive activity in unanesthetized renal hypertensive Mongrel dog model assessed as change in mean blood pressure at 60 mg/kg, po qd measured on day 2. It counts as functional, Canis lupus familiaris. In short, it runs like this:
as §1

In data set [13] the test system is Squirrel monkey. Nature of the data set: Antihypertensive activity in normotensive squirrel monkey model assessed as decrease in systolic blood pressure at 30 mg/kg, po qd measured on day 1 by sphygmomanometry. Format: functional, Saimiri sciureus, Artery. An outline of the steps: as §2
Data set [14] concerns Canis familiaris. Nature of the data set: Antihypertensive activity in unanesthetized renal hypertensive Mongrel dog model assessed as change in mean blood pressure at 60 mg/kg, po qd measured on day 1. Format: functional, Canis lupus familiaris. An outline of the steps:
as §1

Data set [15] deals with Rattus norvegicus. Nature of the data set: Toxicity in spontaneous hypertensive rat model at 100 mg/kg, po administered for 2 to 4 days. The conditions noted are these: in vivo. Set-up: dose 100 mg/kg, route oral. It counts as organism-based.

For the compound `O=C(O)c1ccc(SCc2cccc(F)c2)cn1`, the Activity in data set [1] is reported as above 20 mmHg.

In the case of `O=C([O-])c1ccc(SCc2ccc(F)cc2)cn1.[Na+]`, the Activity in data set [1] is above 20 mmHg.

`CCCCc1ccc(C(=O)O)nc1` [FUSARIC ACID]: the Activity in [1] was above 60 mmHg; in data set [2], 33 bpm; in data set [3], 35 bpm; in data set [4], -53 mmHg; in data set [5] it was “Toxic”; in data set [6] it was -30 mmHg. In addition, the Activity entry is given as “Non-toxic” in data set [7]; 32 bpm in [8]; -20 bpm in data set [9]; “Non-toxic” in data set [10]; 10 bpm in data set [11]; -45 mmHg in data set [12]. Besides, the values for the Activity in data set [13] and in data set [14] were -28 mmHg and -50 mmHg, respectively.

Regarding `O=C(O)c1ccc(Sc2cccc(Cl)c2)cn1`, in data set [1], the Activity is reported as above 20 mmHg.

For `O=C(O)c1ccc(SCCCc2ccccc2)cn1`, the Activity in data set [1] is above 20 mmHg.

Regarding `CCCC(Sc1ccc(C(=O)O)nc1)c1cccc(C(F)(F)F)c1` (stereo not given), the Activity in [1] is given as above 20 mmHg.

On to `O=C(O)c1ccc(SCc2cccc(Cl)c2)cn1`, for which the Activity in data set [1] is recorded as above 40 mmHg.

For `O=C([O-])c1ccc([S+]([O-])Cc2cccc(Br)c2)cn1.[Na+]` (stereo not given), in [1], the Activity is reported as above 20 mmHg.

Consider `O=C(O)c1ccc(SCc2ccccc2Cl)cn1`, for which the Activity in [1] is on record as below 20 mmHg.

Turning to `CC(Sc1ccc(C(=O)O)nc1)c1cccc(C(F)(F)F)c1` (stereo not given), the Activity in [1] is above 40 mmHg.

Regarding `O=C(O)c1ccc(SCCc2ccccc2)cn1`, the Activity entry in [15] was “Toxic”.

With `O=C([O-])c1ccc(SCc2ccc(Br)cc2)cn1.[Na+]`, in data set [1], the Activity was above 40 mmHg.

For `O=C(O)c1ccc([S+]([O-])c2ccc(Cl)cc2)cn1` (stereo not given), the Activity in data set [1] is below 20 mmHg.

Consider `O=C(O)c1ccc([S+]([O-])Cc2ccc(Cl)cc2)cn1` (stereo not given), for which the Activity in data set [1] was above 20 mmHg.

On to `O=C([O-])c1ccc([S+]([O-])CCCc2ccccc2)cn1.[Na+]` (stereo not given), for which the Activity in data set [1] is listed as below 20 mmHg.

On to `O=C([O-])c1ccc([S+]([O-])Cc2ccc(Cl)cc2Cl)cn1.[Na+]` (stereo not given), for which the Activity in data set [1] is reported as above 20 mmHg.

For the compound `O=C([O-])c1ccc(SCc2cccc(Br)c2)cn1.[Na+]`, the Activity in data set [1] is above 60 mmHg.
